Laboratory results: ChEMBL document CHEMBL1138395, “Adamantane sulfone and sulfonamide 11-beta-HSD1 Inhibitors” (Bioorg Med Chem Lett, 2007)

Columns and labels:
[1] = Plasma clearance in mouse at 10 mg/kg, iv; format: ADME, organism-based; parameters: dose 10 mg/kg, route intravenous
[2] = Half life in monkey at 2.5 mg/kg, iv; format: ADME, organism-based, Macaca mulatta; parameters: dose 2.5 mg/kg, route intravenous; settings: rhesus monkey, in vivo
Mus musculus [3] = test: Ex vivo inhibition of fat 11-beta-HSD1 in DIO mouse at 30 mg/kg, po after 1 hr; format: functional
Outline: (§1)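 DIO mice dosed orally at 30 mpk; animals killed 1, 7 and 16 h after the dose and liver, fat and brain taken. Ex vivo 11-β-HSD1 activity (cortisol levels) in tissue was measured and percent inhibition expressed relative to vehicle-dosed animals; means from two animals per point.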

Mus musculus [4] = test: Ex vivo inhibition of fat 11-beta-HSD1 in DIO mouse at 30 mg/kg, po after 7 hrs; format: functional; outline: as §1
[5] = Volume of distribution at steady state in mouse at 10 mg/kg; format: ADME, organism-based; parameters: dose 10 mg/kg; settings: in vivo, read-out: Vdss
Mus musculus [6] = test: Ex vivo inhibition of liver 11-beta-HSD1 in DIO mouse at 30 mg/kg, po after 16 hrs; format: functional; outline: as §1
Mus musculus [7] = test: Ex vivo inhibition of liver 11-beta-HSD1 in DIO mouse at 30 mg/kg, po after 1 hr; format: functional; outline: as §1
Mus musculus [8] = test: Ex vivo inhibition of liver 11-beta-HSD1 in DIO mouse at 30 mg/kg, po after 7 hrs; format: functional; outline: as §1
[9] = Metabolic stability in mouse hepatocytes assessed as intrinsic clearance; format: ADME, cell-based, Liver, Hepatocyte
Outline: (§2)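 Intrinsic clearance (L/h/kg) determined from incubations with liver microsomes (mouse, monkey, human) or hepatocytes (mouse, monkey); values are means of three experiments.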

Mus musculus [10] = test: Ex vivo inhibition of fat 11-beta-HSD1 in DIO mouse at 30 mg/kg, po after 16 hrs; format: functional; outline: as §1
[11] = Metabolic stability in mouse liver microsomes assessed as compound remaining after 30 mins; format: ADME, Microsome; settings: read-out: Stability
Outline: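 Test compound incubated with mouse liver microsomes for 30 min; percent of parent compound remaining afterward reported.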

Mus musculus [12] = test: Ex vivo inhibition of brain 11-beta-HSD1 in DIO mouse at 30 mg/kg, po after 1 hr; format: functional; outline: as §1
[13] = Half life in mouse at 10 mg/kg, iv; format: ADME, organism-based; parameters: dose 10 mg/kg, route intravenous; settings: in vivo
Mus musculus [14] = test: Ex vivo inhibition of brain 11-beta-HSD1 in DIO mouse at 30 mg/kg, po after 16 hrs; format: functional; outline: as §1
[15] = Volume of distribution at steady state in monkey at 2.5 mg/kg; format: ADME, organism-based, Macaca mulatta; parameters: dose 2.5 mg/kg; settings: rhesus monkey, in vivo, read-out: Vdss
[16] = Metabolic stability in mouse liver microsomes assessed as intrinsic clearance; format: ADME, Microsome; outline: as §2
Mus musculus [17] = test: Ex vivo inhibition of brain 11-beta-HSD1 in DIO mouse at 30 mg/kg, po after 7 hrs; format: functional; outline: as §1
[18] = AUC in mouse at 10 mg/kg, po; format: ADME, organism-based; parameters: dose 10 mg/kg, route oral; settings: plasma
[19] = Metabolic stability in monkey hepatocytes assessed as intrinsic clearance; format: ADME, cell-based, Macaca mulatta, Liver, Hepatocyte; settings: rhesus monkey; outline: as §2
[20] = Volume of distribution at terminal phase in mouse at 10 mg/kg; format: ADME, organism-based; parameters: dose 10 mg/kg; settings: in vivo, read-out: Vbeta
[21] = Plasma clearance in monkey at 2.5 mg/kg, iv; format: ADME, organism-based, Macaca mulatta; parameters: dose 2.5 mg/kg, route intravenous; settings: rhesus monkey
[22] = target: 11-beta-hydroxysteroid dehydrogenase 1 (Mus musculus, UniProt P50172); test: Inhibition of mouse HSD1 assessed as interconversion of cortisone to cortisol
11-beta-hydroxysteroid dehydrogenase 1, sequence (P50172 whole entry): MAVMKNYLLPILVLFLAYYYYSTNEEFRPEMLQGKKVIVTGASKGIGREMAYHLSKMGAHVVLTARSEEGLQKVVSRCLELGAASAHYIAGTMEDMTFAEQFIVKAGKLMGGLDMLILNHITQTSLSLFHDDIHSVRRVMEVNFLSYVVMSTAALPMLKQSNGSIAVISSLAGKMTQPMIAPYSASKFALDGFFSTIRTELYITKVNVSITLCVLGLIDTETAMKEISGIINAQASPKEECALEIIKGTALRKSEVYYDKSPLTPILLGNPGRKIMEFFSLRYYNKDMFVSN
Outline: (§3)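 Enzyme inhibition measured as blocking the interconversion between cortisone and cortisol by mouse HSD1 (reported as Ki) or mouse HSD2 (reported as IC50); values are means of at least two experiments.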

[23] = Metabolic stability in monkey liver microsomes assessed as intrinsic clearance; format: ADME, Macaca mulatta, Microsome; settings: rhesus monkey; outline: as §2
[24] = AUC in monkey at 2.5 mg/kg, po; format: ADME, organism-based, Macaca mulatta; parameters: dose 2.5 mg/kg, route oral; settings: rhesus monkey, plasma
[25] = target: T1, 11-beta-hydroxysteroid dehydrogenase type 2 (Mus musculus, UniProt P51661); test: Inhibition of mouse HSD2 assessed as interconversion of cortisone to cortisol; outline: as §3
T1 sequence (P51661 whole entry): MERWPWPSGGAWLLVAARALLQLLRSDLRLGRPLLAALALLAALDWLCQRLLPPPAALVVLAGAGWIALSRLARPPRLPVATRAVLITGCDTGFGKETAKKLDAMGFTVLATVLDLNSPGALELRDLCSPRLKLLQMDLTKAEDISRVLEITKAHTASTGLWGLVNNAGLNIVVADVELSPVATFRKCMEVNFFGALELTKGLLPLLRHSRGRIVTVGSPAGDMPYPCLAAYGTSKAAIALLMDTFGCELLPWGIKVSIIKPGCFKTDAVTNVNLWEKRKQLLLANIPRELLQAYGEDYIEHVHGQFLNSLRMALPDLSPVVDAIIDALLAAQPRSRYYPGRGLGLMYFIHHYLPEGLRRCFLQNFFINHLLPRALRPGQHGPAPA

[26] = Oral bioavailability in monkey at 2.5 mg/kg; format: ADME, organism-based, Macaca mulatta; settings: rhesus monkey, in vivo
[27] = Volume of distribution at terminal phase in monkey at 2.5 mg/kg; format: ADME, organism-based, Macaca mulatta; parameters: dose 2.5 mg/kg; settings: rhesus monkey, in vivo, read-out: Vbeta
[28] = Metabolic stability in human liver microsomes assessed as intrinsic clearance; format: ADME, Microsome; outline: as §2
[29] = Oral bioavailability in mouse at 10 mg/kg; format: ADME, organism-based; settings: in vivo

**Q.** For `CC(C)(Oc1ccc(F)cc1Cl)C(=O)N[C@H]1C2CC3CC1C[C@](S(C)(=O)=O)(C3)C2`, which clearance [1] is on record?
**A.** 18.3 mL/min/kg

**Q.** What about the half-life [2] of the same molecule?
**A.** 306 min

**Q.** And the inhibition in vivo at 30 mg/kg (Mus musculus [3])?
**A.** 87%

**Q.** What about the inhibition in vivo at 30 mg/kg (Mus musculus [4]) of the same molecule?
**A.** 93%

**Q.** And the Vd [5]?
**A.** 1.5 L/kg

**Q.** What about the inhibition in vivo at 30 mg/kg (Mus musculus [6]) of the same molecule?
**A.** 89%

**Q.** What about the inhibition in vivo at 30 mg/kg (Mus musculus [7]) of the same molecule?
**A.** 95%

**Q.** And the inhibition in vivo at 30 mg/kg (Mus musculus [8])?
**A.** 95%

**Q.** What about the CLint scaled [9] of the same molecule?
**A.** 3.33 mL/min/kg

**Q.** What about the inhibition in vivo at 30 mg/kg (Mus musculus [10]) of the same molecule?
**A.** 86%

**Q.** What about the remaining at 0.5 h [11] of the same molecule?
**A.** 57%

**Q.** What about the inhibition in vivo at 30 mg/kg (Mus musculus [12]) of the same molecule?
**A.** 90%

**Q.** What about the half-life [13] of the same molecule?
**A.** 60 min

**Q.** And the inhibition in vivo at 30 mg/kg (Mus musculus [14])?
**A.** 77%

**Q.** And the Vd [15]?
**A.** 2.7 L/kg

**Q.** What about the CLint scaled [16] of the same molecule?
**A.** 100 mL/min/kg

**Q.** What about the inhibition in vivo at 30 mg/kg (Mus musculus [17]) of the same molecule?
**A.** 90%

**Q.** And the AUC [18]?
**A.** 8900 ng·h/mL

**Q.** And the CLint scaled [19]?
**A.** 1.67 mL/min/kg

**Q.** What about the Vd [20] of the same molecule?
**A.** 1.7 L/kg

**Q.** And the clearance [21]?
**A.** 6.67 mL/min/kg

**Q.** And the Ki [22]?
**A.** 4 nM

**Q.** And the CLint scaled [23]?
**A.** 25 mL/min/kg

**Q.** And the AUC [24]?
**A.** 6810 ng·h/mL

**Q.** What about the IC50 [25] of the same molecule?
**A.** > 100 µM

**Q.** And the bioavailability [26]?
**A.** 109%

**Q.** And the Vd [27]?
**A.** 3.1 L/kg

**Q.** And the CLint scaled [28]?
**A.** 26.7 mL/min/kg

**Q.** And the bioavailability [29]?
**A.** 100%
